Laboratory results: ChEMBL document CHEMBL1268807, “Discovery of small molecule inhibitors of the PH domain leucine-rich repeat protein phosphatase (PHLPP) by chemical and virtual screening” (J Med Chem, 2010)
Calls of active or inactive are those of the source. The calls are words filed in the database; no cut-off is given here.

What was measured:
HT-29 (Homo sapiens) = assay: Inhibition of PHLPP in human HT29 cells assessed as increase of phosphorylation of Akt on Ser 473 at 100 to 250 uM after 24 hrs by immunoblotting relative to control
HT20 [1] = assay: Inhibition of PHLPP in human […] cells assessed as increase of phosphorylation of FoxO1/3alpha on Thr 24/32 at 100 uM after 24 hrs by immunoblotting; format: cell-based
Summary of the method: (§1)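 HT29 colon cells kept in DMEM with 5% FBS were given compounds (100 or 250 μM, DMSO vehicle) for 24 h, then lysed on ice. […] Densitometry normalized to actin and expressed relative to control lanes; three experiments, mean ± SEM.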

HT20 [2] = assay: Inhibition of PHLPP in human […] cells assessed as increase of phosphorylation of GSK3 alpha/beta on Ser21/9 at 100 uM after 24 hrs by immunoblotting; format: cell-based
Summary of the method: as §1

HT20 [3] = assay: Inhibition of PHLPP in human […] cells assessed as increase of phosphorylation of Akt on Ser 473 at 100 uM after 24 hrs by immunoblotting; format: cell-based
Summary of the method: as §1

[4] = Inhibition of PHLPP in human […] cells assessed as increase of phosphorylation of GSK3 alpha/beta on Ser21/9 at 100 to 250 uM after 24 hrs by immunoblotting; format: cell-based
Summary of the method: as §1

[5] = Inhibition of PHLPP in human […] cells assessed as increase of phosphorylation of FoxO1/3alpha on Thr 24/32 at 100 to 250 uM after 24 hrs by immunoblotting; format: cell-based
Summary of the method: as §1

[6] = target: T1, PH domain leucine-rich repeat-containing protein phosphatase 2 (Homo sapiens, UniProt Q6ZVD8); assay: Inhibition of PHLPP2 phosphatase domain expressed in Escherichia coli
T1 sequence (Q6ZVD8 whole entry): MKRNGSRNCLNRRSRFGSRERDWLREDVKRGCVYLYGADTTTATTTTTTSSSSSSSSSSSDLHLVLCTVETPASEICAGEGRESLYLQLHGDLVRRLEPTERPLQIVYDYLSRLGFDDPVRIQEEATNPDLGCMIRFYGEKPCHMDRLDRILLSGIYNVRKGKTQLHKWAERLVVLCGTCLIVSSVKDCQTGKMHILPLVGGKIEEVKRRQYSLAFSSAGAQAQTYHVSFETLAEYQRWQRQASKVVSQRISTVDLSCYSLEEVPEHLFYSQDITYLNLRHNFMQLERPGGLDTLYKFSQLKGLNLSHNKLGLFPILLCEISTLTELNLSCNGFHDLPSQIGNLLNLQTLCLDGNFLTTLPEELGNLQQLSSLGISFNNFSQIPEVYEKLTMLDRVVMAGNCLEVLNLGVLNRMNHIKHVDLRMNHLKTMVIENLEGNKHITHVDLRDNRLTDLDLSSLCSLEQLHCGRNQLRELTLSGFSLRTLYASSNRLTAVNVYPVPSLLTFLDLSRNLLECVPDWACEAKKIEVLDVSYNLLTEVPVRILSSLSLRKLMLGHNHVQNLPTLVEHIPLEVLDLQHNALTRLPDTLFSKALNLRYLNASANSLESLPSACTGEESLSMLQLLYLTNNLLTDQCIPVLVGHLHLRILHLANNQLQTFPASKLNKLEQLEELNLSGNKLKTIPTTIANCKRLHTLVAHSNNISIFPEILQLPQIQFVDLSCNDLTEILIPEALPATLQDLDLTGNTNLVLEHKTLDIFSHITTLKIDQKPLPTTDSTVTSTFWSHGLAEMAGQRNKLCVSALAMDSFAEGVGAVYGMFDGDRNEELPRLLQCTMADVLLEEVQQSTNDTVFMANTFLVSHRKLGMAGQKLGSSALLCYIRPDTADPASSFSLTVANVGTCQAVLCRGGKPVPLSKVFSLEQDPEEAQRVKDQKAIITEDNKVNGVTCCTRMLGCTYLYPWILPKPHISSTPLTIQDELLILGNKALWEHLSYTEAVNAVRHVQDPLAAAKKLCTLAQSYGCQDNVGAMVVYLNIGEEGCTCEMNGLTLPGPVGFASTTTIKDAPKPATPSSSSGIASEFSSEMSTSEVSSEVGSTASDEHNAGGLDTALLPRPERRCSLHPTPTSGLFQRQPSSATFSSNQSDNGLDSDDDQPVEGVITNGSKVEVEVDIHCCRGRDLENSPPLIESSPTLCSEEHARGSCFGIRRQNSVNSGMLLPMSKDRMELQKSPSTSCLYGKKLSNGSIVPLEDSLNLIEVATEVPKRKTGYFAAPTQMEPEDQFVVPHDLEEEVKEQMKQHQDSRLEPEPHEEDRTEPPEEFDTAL
Summary of the method: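 A405 was followed over time, slope taken, no-enzyme background subtracted. Inhibitor at seven concentrations versus DMSO (100%); fit to eq 1, IC50 = −C0 ln(1/2).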

[7] = Inhibition of protein phosphatase 1 at 10 uM
Summary of the method: (§2)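 PP1, PP2B or PP2Cα phosphatase domain with 8 mM pNPP in each enzyme's optimal buffer. Compound added; activity taken from A405 and expressed relative to DMSO control. At least three experiments, mean ± SEM.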

COS-7 [8] = assay: Induction of apoptosis assessed as basal level of apoptotic cells in african green monkey COS7 cells at 50 uM after 24 hrs by trypan blue exclusion assay
[9] = target: T2, Protein phosphatase 1A (Homo sapiens) (UniProt P35813); assay: Inhibition of PP2Calpha at 10 uM
T2 sequence (whole entry): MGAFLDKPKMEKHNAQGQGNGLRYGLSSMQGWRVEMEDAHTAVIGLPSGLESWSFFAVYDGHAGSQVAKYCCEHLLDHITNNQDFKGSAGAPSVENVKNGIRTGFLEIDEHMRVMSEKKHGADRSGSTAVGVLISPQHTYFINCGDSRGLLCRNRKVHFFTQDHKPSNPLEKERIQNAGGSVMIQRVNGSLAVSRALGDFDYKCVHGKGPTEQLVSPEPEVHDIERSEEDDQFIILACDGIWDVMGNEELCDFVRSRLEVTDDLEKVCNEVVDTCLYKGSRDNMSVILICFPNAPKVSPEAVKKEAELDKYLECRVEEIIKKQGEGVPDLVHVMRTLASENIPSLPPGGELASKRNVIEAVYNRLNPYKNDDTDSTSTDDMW
Summary of the method: as §2

[10] = target: T2, Protein phosphatase 1A (Homo sapiens); assay: Inhibition of PP2Calpha at 100 uM
Summary of the method: as §2

[11] = target: Serine/threonine protein phosphatase PP2B-alpha catalytic subunit (Homo sapiens) (UniProt P16298); assay: Inhibition of protein phosphatase 2B at 10 uM
Summary of the method: as §2

[12] = target: T3, PH domain leucine-rich repeat-containing protein phosphatase 2 (Homo sapiens) (UniProt Q6ZVD8); details: 10 uM
T3 sequence (whole entry): T1 sequence (Q6ZVD8 whole entry)

COS-7 [13] = assay: Inhibition of PHLPP expressed in 24 hrs serum starved Cos7 cells assessed as half maximal increase of phosphorylation on Thr308 after 30 mins by immunoblotting; format: cell-based; details: in the assay text read “after 35 mins” for “after 30 mins”
Summary of the method: (§3)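 COS 7 cells serum-starved 24 h in serum-free DMEM, then exposed 35 min at 37 °C to inhibitor over 4−400 or 3−300 μM; DMSO control. Lysates were immunoblotted for pSer473, pThr308, phospho-Akt-substrate motif, and actin. Densitometry normalized to actin and to DMSO (set to 1), fit to eq 2; four separate experiments, mean ± SEM.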

COS-7 [14] = assay: Inhibition of PHLPP expressed in 24 hrs serum starved Cos7 cells assessed as half maximal increase of phosphorylation of Akt substrate after 30 mins by immunoblotting; format: cell-based; details: in the assay text read “after 35 mins” for “after 30 mins”
Summary of the method: as §3

[15] = Inhibition of protein phosphatase 1 at 100 uM
Summary of the method: as §2

[16] = Inhibition of PHLPP expressed in 24 hrs serum starved Cos7 cells assessed as increase of Akt phosphorylation after 30 mins by immunoblotting; details: COS-7
HT20 [17] = assay: Inhibition of PHLPP in human […] cells assessed as increase of phosphorylation of Akt on Ser 473 at 100 to 250 uM after 24 hrs by immunoblotting relative to control; format: cell-based
Summary of the method: as §1

HT-29 = assay: Cytotoxicity against human HT-29 cells at 100 uM after 24 hrs; format: cell-based; details: ht-29, 24 h

SMILES | inhibition (HT-29 (Homo sapiens)) | further results
Nc1nc(SCc2ccccc2)c2ncn(Cc3ccccc3)c2n1 | Active | –
S=C(Nc1ccc2cn[nH]c2c1)Nc1ccc2cn[nH]c2c1 | Active | –
O=C(O)c1c(O)c(/N=N/c2ccc(S(=O)(=O)Nc3nccs3)cc2)cc2ccccc12 | Active | –
COc1ccc(NCc2c(O)ccc3ccccc23)cc1 | – | inhibition (HT20 [1]): Active; inhibition (HT20 [2]): Active; inhibition (HT20 [3]): inactive
Nc1cc(S(=O)(=O)O)cc2cc(S(=O)(=O)O)c(/N=N/c3ccc(S(=O)(=O)c4ccc(/N=N/c5c(O)ccc6cccc(S(=O)(=O)O)c56)cc4)cc3)c(O)c12 | Active | –
COc1ccc2nc3cc(Cl)ccc3c(Nc3ccc(C(=O)O)c(O)c3)c2c1 | Active | –
NS(=O)(=O)c1ccc(/N=N/c2ccc(O)c(C(=O)O)c2)cc1 | Active | –
Cc1cc(/N=N/c2ccc(/N=N/c3ccc(O)c(C(=O)O)c3)cc2)c(N)cc1N | Active | inhibition [4]: Active; inhibition [5]: Active; IC50 [6]: 3.75 µM
Nc1c(/N=N/c2ccc(-c3ccc(/N=N/c4cc(S(=O)(=O)O)c5ccccc5c4N)cc3)cc2)cc(S(=O)(=O)O)c2ccccc12 | Active | –
Nc1c(S(=O)(=O)O)cc(Nc2cccc(S(N)(=O)=O)c2)c2c1C(=O)c1ccccc1C2=O | Active | inhibition [7]: inactive; basal apoptotic cells (COS-7 [8]): 12%; inhibition [9]: inactive; inhibition [4]: Active; inhibition [5]: Active; inhibition [10]: 50%; inhibition [11]: inactive; inhibition [12]: 80%; Activity (COS-7 [13]): 132 µM; Activity (COS-7 [14]): 36.4 µM; inhibition [15]: 50%; IC50 [16]: 30 µM
COc1cc(-c2ccc(/N=N/c3c(S(=O)(=O)O)cc4cc(N)ccc4c3O)c(OC)c2)ccc1/N=N/c1cc(S(=O)(=O)O)c2ccccc2c1O | Active | –
CS(=O)(=O)c1cc2ccc(Nc3ccccc3)cc2c(O)c1/N=N/c1ccc(-c2ccc(/N=N/c3ccc(O)c(C(=O)O)c3)cc2)cc1 | Active | –
CS(=O)(=O)c1ccc2c(/N=N/c3ccc(-c4ccc(/N=N/c5ccc(N)c6cc(S(=O)(=O)O)ccc56)cc4)cc3)ccc(N)c2c1 | Active | –
O=C(O)c1c(O)c(/N=N/c2ccc(S(=O)(=O)Nc3ccccn3)cc2)cc2ccccc12 | Active | –
CS(=O)(=O)c1cc2cc(Nc3ccccc3)ccc2c(O)c1/N=N/c1ccc(-c2ccc(/N=N/c3ccc(O)c(C(=O)O)c3)cc2)cc1 | Active | –
O=C1c2ccccc2-c2cc([N+](=O)[O-])c([N+](=O)[O-])cc21 | Active | –

SMILES | inhibition (HT-29 (Homo sapiens)) | further results
Nc1cc(N)c(/N=N/c2ccc(S(=O)(=O)O)cc2)cc1/N=N/c1ccc(-c2ccc(/N=N/c3ccc(O)c(C(=O)O)c3)cc2)cc1 | Active | –
CN(C)CCOC(=O)c1ccc(N)cc1 | Active | –
Cc1cc(/N=N/c2ccc(/N=N/c3ccc(S(=O)(=O)O)cc3)cc2)cc(C(=O)O)c1O | Active | –
Cc1ccc(/N=N/c2c(N)c(C)cc(/N=N/c3ccc(/N=N/c4ccc(O)c(C(=O)O)c4)cc3)c2N)c(S(=O)(=O)O)c1 | Active | –
COc1cc(/N=N/c2ccc(S(=O)(=O)O)cc2)ccc1/N=N/c1ccc(O)c(C(=O)O)c1 | Active | –
Cc1cc(-c2ccc(/N=N/c3c(S(=O)(=O)O)cc4cc(S(=O)(=O)O)cc(N)c4c3O)c(C)c2)ccc1/N=N/c1cc(S(=O)(=O)O)c2ccccc2c1O | Active | –
O=S(=O)(O)c1ccc(-c2nnc(-c3ccccn3)nc2-c2ccc(S(=O)(=O)O)o2)o1 | Active | –
CN(C)c1ccc(C(c2ccc(N(C)C)cc2)c2ccc([N+](=O)[O-])cc2)cc1 | Active | –
CC(=O)Nc1ccc(Nc2cc(S(=O)(=O)O)c(N)c3c2C(=O)c2ccccc2C3=O)cc1 | Active | –
O=C(O)c1cc(/N=N/c2ccc(S(=O)(=O)Nc3nccs3)cc2)ccc1O | Active | –
C[C@]12CC[C@H]3[C@@H](CCC4=CC(=O)CC[C@@]43C)[C@@H]1CC[C@@H]2C(=O)COS(=O)(=O)c1ccc(Br)cc1 | – | inhibition (HT20 [17]): Active
O=C(O)C1CCCCC1c1c2ccc(=O)c(O)c-2oc2c(O)c(O)ccc12 (centres undefined) | Active | IC50 [6]: 10 µM
COc1cc(NCCC2CCCCN2)c2ncccc2c1 (centres undefined) | Active | inhibition [4]: Active; inhibition [5]: Active; Activity (HT-29): Toxic
NS(=O)(=O)c1ccc(/N=N/c2ncccc2O)cc1 | Active | –
COc1ccc2nc3cc(Cl)ccc3c(Nc3ccc(C(=O)O)cc3)c2c1 | Active | inhibition [4]: Active; inhibition [5]: Active
